Results on two compounds are retold here after ChEMBL document CHEMBL1955829, “Synthesis and biological evaluation of 4β-sulphonamido and 4β-[(4'-sulphonamido)benzamide]podophyllotoxins as DNA topoisomerase-IIα and apoptosis inducing agents” (2012).

Activity calls are given as the source filed them. The rule behind the calls is not given here.

Experiment [1] concerns ZR-75-1. In words: Growth inhibition of human ZR-75-1 cells after 48 hrs by sulforhodamine B assay. The conditions noted are these: ZR-75-1, 48 h. Type of experiment: functional. In outline:
(§1)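 Cells grown in DMEM with 10% FBS and 2 mM L-glutamine, plated at densities set by doubling time, and held 24 h before dosing. Exposure was 48 h to 0.1, 1, 10 and 100 µM in triplicate wells. Cells fixed with cold TCA (final 10%) 60 min at 4 °C and stained with 0.4% SRB 20 min. Bound dye eluted in 10 mM Tris base and read at 540 nm (690 nm reference). GI50 is the concentration giving 50% reduction in net protein gain versus control; values are the mean of three determinations.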

For experiment [2], the system named is MCF7. In words: Growth inhibition of human MCF7 cells after 48 hrs by sulforhodamine B assay. Type of experiment: functional. Conditions: MCF7, 48 h. The essentials: as §1
For orientation: The SRB assay estimates cell density from bound dye.

In experiment [3] the test system is KB. In words: Growth inhibition of human KB cells after 48 hrs by sulforhodamine B assay. Type of experiment: functional. In outline:
as §1

Experiment [4] is described as follows: Growth inhibition of human DWD cells after 48 hrs by sulforhodamine B assay. The experiment is classed as functional. The essentials: as §1
Experiment [5] concerns COLO 205. In words: Growth inhibition of human COLO205 cells after 48 hrs by sulforhodamine B assay. The experiment is classed as functional. Conditions: COLO 205, 48 h. The essentials: as §1
In experiment [6] the test system is A549. In words: Growth inhibition of human A549 cells after 48 hrs by sulforhodamine B assay. Conditions: A549, 48 h. The experiment is classed as functional. In outline: as §1
For experiment [7], the system named is HOP-62. In words: Growth inhibition of human HOP62 cells after 48 hrs by sulforhodamine B assay. Type of experiment: functional. The conditions noted are these: HOP-62, 48 h. The essentials: as §1
Experiment [8] has as its system COLO 205. In words: Cytotoxicity against human COLO205 cells at 2 uM after 24 hrs by MTT assay. Type of experiment: functional, cell-based. The essentials:
(§2)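 Colo-205 cells plated at 10,000 per well, left overnight, then exposed 24 h at 2, 4 or 8 µM. MTT added for 2 h at 37 °C, formazan dissolved in extraction buffer, and optical density read at 570 nm against untreated cells.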
(Tetrazolium assays rely on reduction of a dye to a coloured formazan, in cell work by metabolically active cells.)

Experiment [9] relates to COLO 205. In words: Cytotoxicity against human COLO205 cells at 8 uM after 24 hrs by MTT assay. Type of experiment: functional, cell-based. The essentials:
as §2

Experiment [10] relates to COLO 205. In words: Cell cycle arrest in human COLO205 cells assessed as accumulation at G0 phase at 4 uM after 24 hrs by FACS analysis (reference value: 4.29%). Type of experiment: functional. The essentials:
(§3)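 Colo-205 cells seeded at […] per 60 mm dish and treated 24 h at 4 µM; TSA arm used TSA at 4 µM for 12 h. Cells trypsinised, fixed in ice-cold 70% ethanol 30 min at 4 °C, RNase 1 mg/mL 30 min at 37 °C, then propidium iodide/citrate/Triton stain. DNA content of 20,000 events read by flow cytometry; phase percentages from histograms.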
On the technique in general: In flow cytometry, cells or beads pass a laser one at a time.

Experiment [11] deals with COLO 205. In words: Cell cycle arrest in human COLO205 cells assessed as accumulation at G0 phase at 4 uM after 24 hrs by FACS analysis in presence of HDAC inhibitor, trichostatin A (reference value: 4.06%). The experiment is classed as functional. In outline:
as §3

Experiment [12] deals with COLO 205. In words: Cell cycle arrest in human COLO205 cells assessed as accumulation at G1 phase at 4 uM after 24 hrs by FACS analysis in presence of HDAC inhibitor, trichostatin A (reference value: 70.57%). The experiment is classed as functional. In outline: as §3
In experiment [13] the test system is COLO 205. In words: Cell cycle arrest in human COLO205 cells assessed as accumulation at S phase at 4 uM after 24 hrs by FACS analysis in presence of HDAC inhibitor, trichostatin A (reference value: 7.89%). The experiment is classed as functional. The essentials:
as §3

Experiment [14] relates to COLO 205. In words: Cell cycle arrest in human COLO205 cells assessed as accumulation at G2/M phase at 4 uM after 24 hrs by FACS analysis in presence of HDAC inhibitor, trichostatin A (reference value: 17.41%). The experiment is classed as functional. The essentials: as §3
In experiment [15] the target is DNA topoisomerase 2-alpha (Homo sapiens) (UniProt P11388). In words: Inhibition of topoisomerase 2alpha in human in COLO205 cells assessed as induction of single-strand DNA breaks at 4 uM after 24 hrs by comet assay. Conditions: COLO 205. Type of experiment: cell-based. The essentials:
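Colo-205 cells treated 24 h at 4 µM. Electrophoresis 20 min at 40 V in 0.5% TBE pH 8. Slides stained with SYBR green 30 min and imaged by fluorescence microscopy at 20×.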

Experiment [16] shares this target. In words: Inhibition of topoisomerase 2alpha using pBR322 DNA as substrate at 50 uM after 30 mins by gel electrophoresis. In outline: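 Purified topo-IIα enzyme (4 U/µL) incubated with pBR322 plasmid DNA and compound at 50, 25 or 10 µM final, in fresh buffer containing ATP, KCl, MgCl2, DTT and Tris pH 8.0. Inhibition of DNA processing assessed on the resulting gel.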

The target of experiment [17] is Serine-protein kinase ATM (Homo sapiens) (UniProt Q13315). In words: Induction of ATM activation in human COLO205 cells at 4 uM after 24 hrs by ATM S1981 staining. The experiment is classed as cell-based. The conditions noted are these: COLO 205. The essentials: (§4)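 Colo-205 cells on coverslips treated 24 h at 4 µM. Fixed in 4% paraformaldehyde, permeabilised with 0.2% Triton X-100, held in methanol overnight at 4 °C, and blocked with 1% BSA. Stained with anti-phospho-ATM (S1981) or anti-phospho-Chk1 (1:100) for 2 h at room temperature, then FITC anti-rabbit secondary for 1 h; DAPI/PI counterstain and confocal imaging.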
Sequence of Serine-protein kinase ATM (Homo sapiens) (Q13315 whole entry): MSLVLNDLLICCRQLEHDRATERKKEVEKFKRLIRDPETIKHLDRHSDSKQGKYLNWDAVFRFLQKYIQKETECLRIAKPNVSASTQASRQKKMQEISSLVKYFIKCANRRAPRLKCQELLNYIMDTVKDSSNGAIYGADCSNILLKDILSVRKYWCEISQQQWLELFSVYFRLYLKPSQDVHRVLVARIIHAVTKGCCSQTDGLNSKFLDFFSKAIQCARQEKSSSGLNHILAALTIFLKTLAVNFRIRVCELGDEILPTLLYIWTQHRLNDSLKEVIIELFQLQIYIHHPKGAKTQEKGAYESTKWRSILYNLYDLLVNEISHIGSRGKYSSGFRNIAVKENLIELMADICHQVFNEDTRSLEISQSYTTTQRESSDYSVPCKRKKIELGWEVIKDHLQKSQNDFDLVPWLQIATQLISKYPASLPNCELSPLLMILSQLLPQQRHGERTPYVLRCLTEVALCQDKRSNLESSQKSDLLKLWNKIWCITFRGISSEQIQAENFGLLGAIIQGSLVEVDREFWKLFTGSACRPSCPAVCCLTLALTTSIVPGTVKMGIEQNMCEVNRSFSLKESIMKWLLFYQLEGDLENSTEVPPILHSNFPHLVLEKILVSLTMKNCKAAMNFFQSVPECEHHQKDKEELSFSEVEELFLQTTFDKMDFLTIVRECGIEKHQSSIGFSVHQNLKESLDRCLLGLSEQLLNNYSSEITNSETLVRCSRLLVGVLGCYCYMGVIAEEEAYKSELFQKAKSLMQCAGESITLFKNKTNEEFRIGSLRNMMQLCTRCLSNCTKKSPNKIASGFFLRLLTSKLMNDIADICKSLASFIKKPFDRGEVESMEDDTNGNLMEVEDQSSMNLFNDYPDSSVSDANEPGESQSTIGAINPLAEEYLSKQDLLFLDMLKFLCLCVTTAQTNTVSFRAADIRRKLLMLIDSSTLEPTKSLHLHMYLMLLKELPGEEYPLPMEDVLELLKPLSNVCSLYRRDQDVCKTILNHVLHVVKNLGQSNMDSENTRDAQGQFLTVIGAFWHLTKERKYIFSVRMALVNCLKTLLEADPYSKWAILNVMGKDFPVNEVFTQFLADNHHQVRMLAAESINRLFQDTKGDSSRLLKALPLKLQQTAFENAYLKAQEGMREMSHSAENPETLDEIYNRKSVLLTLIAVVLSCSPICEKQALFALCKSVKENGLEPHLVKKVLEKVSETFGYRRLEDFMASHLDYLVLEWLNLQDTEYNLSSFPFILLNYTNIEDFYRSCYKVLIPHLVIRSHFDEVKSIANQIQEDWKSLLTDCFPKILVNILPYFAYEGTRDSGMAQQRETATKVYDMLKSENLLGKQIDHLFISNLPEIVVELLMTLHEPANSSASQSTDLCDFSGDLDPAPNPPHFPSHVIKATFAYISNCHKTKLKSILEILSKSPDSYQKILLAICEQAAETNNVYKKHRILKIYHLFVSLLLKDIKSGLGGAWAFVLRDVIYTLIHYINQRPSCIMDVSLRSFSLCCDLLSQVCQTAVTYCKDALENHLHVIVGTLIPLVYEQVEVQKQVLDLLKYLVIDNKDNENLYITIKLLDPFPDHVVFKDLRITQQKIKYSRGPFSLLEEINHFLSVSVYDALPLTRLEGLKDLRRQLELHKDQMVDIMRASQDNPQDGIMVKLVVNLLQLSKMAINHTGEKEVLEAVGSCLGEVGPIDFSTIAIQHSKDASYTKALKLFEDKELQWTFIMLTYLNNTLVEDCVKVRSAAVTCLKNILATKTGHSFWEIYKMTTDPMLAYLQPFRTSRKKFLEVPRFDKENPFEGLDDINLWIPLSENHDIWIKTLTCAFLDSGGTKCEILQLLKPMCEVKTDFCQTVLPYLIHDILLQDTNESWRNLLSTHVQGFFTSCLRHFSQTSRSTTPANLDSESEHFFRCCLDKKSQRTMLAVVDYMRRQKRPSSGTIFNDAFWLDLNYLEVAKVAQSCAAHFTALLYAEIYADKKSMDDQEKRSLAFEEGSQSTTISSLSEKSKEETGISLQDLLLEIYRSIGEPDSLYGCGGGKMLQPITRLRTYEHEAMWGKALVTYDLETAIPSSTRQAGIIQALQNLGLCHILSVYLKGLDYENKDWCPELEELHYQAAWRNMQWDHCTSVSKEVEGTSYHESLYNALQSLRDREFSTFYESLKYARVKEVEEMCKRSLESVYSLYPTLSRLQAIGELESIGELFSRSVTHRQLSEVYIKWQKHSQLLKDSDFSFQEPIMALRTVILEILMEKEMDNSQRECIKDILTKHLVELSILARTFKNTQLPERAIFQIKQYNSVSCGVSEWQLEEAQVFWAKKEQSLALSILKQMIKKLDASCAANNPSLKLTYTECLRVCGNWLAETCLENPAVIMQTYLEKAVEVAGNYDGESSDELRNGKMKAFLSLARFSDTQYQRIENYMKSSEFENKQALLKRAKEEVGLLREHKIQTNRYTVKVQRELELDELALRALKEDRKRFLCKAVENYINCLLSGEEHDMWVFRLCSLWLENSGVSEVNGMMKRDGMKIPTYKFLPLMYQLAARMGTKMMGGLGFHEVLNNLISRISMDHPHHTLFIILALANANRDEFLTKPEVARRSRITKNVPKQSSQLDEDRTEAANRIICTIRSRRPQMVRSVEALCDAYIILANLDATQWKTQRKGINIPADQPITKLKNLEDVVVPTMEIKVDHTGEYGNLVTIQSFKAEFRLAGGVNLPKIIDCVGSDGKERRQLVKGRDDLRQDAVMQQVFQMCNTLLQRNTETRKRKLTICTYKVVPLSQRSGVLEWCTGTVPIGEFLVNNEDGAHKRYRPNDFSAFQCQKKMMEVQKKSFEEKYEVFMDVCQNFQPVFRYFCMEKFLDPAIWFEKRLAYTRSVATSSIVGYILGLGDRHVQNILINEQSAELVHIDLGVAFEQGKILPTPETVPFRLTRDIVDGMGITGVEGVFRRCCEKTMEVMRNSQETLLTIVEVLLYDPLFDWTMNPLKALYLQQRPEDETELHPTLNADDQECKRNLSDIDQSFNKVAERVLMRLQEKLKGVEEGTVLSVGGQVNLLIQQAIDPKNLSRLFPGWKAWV

The target in experiment [18] is T1, Serine/threonine-protein kinase Chk1 (Homo sapiens) (UniProt O14757).
T1 sequence (whole entry): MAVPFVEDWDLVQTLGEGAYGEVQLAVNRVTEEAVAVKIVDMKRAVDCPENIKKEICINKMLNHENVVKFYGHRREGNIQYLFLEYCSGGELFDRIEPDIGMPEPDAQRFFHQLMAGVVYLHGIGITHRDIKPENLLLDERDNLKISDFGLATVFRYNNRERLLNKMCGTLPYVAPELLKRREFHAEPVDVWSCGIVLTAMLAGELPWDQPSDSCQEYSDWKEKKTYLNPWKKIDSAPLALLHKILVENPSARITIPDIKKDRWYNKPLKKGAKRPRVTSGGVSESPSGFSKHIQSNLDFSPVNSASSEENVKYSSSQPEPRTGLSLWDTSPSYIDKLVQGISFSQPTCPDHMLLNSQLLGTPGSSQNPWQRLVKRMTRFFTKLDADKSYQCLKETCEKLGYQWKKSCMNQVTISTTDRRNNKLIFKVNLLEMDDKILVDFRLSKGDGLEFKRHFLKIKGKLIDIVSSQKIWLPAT
In words: Increase in Chk1 phosphorylation at Ser345 in human COLO205 cells after 24 hrs. The experiment is classed as cell-based. Conditions: COLO 205. In outline:
as §4

Experiment [19] concerns COLO 205. In words: Induction of apoptosis in human COLO205 cells assessed as increase in caspase 3 activation at 4 uM after 24 hrs by ELISA. Type of experiment: functional, cell-based.
The test system of experiment [20] is COLO 205. In words: Induction of apoptosis in human COLO205 cells assessed as increase in caspase 3 activation at 4 uM after 24 hrs by Western blotting analysis. The experiment is classed as functional, cell-based. In outline:
(§5)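 Colo-205 cells treated 24 h at 4 µM and lysed in ice-cold RIPA with protease inhibitors and NaF. Protein measured by Bradford; 50 µg per lane run on 12% SDS-PAGE and transferred to PVDF. Membrane blocked 2 h, primary antibody (topo-IIα/β, p21, p16, pro-caspase-3, NF-kB p65) overnight at 4 °C, HRP secondary 1:2000 for 1 h, chemiluminescence detection; β-actin as loading control. Reduced procaspase-3 taken as caspase-3 activation.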

The test system of experiment [21] is COLO 205. In words: Induction of apoptosis in human COLO205 cells assessed as up-regulation of p16 at 4 uM after 24 hrs by Western blotting analysis. The experiment is classed as functional, cell-based. The essentials:
as §5

Sequence of DNA topoisomerase 2-alpha (Homo sapiens) (P11388 whole entry): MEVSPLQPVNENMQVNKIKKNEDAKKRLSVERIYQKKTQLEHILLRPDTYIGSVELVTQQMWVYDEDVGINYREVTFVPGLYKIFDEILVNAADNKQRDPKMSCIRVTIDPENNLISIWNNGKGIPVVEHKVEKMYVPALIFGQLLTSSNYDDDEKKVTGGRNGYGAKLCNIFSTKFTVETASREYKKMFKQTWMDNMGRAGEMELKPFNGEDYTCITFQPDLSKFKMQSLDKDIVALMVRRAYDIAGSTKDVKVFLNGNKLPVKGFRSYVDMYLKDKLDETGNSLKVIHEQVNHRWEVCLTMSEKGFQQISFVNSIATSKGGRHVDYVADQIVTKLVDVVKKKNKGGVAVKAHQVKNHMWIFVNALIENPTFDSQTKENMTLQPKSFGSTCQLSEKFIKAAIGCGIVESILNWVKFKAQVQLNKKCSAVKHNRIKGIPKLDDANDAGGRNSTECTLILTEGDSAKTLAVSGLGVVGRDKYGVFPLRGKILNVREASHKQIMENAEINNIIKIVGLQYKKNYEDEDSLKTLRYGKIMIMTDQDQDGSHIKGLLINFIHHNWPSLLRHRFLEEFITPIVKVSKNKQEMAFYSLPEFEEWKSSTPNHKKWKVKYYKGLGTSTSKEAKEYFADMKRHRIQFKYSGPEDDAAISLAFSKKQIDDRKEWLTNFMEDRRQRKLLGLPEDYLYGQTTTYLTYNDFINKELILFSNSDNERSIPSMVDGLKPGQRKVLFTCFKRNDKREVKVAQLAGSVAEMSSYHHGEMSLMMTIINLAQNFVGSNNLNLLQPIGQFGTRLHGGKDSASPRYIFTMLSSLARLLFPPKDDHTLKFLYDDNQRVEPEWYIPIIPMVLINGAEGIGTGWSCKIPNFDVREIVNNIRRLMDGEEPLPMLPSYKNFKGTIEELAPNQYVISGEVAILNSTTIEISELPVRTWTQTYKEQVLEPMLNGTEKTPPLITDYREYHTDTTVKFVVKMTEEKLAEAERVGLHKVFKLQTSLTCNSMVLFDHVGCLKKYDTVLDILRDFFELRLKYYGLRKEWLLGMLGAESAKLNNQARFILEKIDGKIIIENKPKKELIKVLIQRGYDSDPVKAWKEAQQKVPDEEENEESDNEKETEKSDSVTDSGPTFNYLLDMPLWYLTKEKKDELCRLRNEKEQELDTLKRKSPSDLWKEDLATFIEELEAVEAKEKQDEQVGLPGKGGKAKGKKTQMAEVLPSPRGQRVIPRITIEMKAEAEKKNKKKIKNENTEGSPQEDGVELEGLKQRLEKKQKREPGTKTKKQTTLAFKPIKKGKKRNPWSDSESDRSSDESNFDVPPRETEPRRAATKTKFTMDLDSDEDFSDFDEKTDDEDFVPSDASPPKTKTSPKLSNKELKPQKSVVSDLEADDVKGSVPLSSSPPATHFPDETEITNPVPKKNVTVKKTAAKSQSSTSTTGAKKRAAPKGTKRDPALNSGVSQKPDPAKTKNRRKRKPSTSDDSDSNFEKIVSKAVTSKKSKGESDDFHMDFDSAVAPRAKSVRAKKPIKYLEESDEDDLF

Consider `COc1cc([C@@H]2c3cc4c(cc3[C@@H](O[C@@H]3O[C@@H]5CO[C@@H](C)O[C@H]5[C@H](O)[C@H]3O)[C@H]3COC(=O)[C@H]23)OCO4)cc(OC)c1O` [ETOPOSIDE], for which the GI50 in [1] amounted to 0.2 µM; in experiment [2], 2.11 µM; in experiment [3] it was 0.31 µM; in [4], 0.62 µM; in [5] it was 0.13 µM; in experiment [6] it was 3.08 µM. Further, in experiment [7], growth was halved (GI50) at 0.8 µM. The result in experiment [8], in experiment [9], in experiment [17], in [18], in [19] and in experiment [20] was Active. Further, in [21], the outcome was Active. For the same compound, the Activity in experiment [10] worked out at 5.95%; in [11] it was 56.29%; in experiment [12], 21.74%; in experiment [13] it was 8.55%; in [14], 13.28%. Also, the inhibition result in [15] and in experiment [16] was “Active” each time.

For the compound `COC(=O)c1sccc1S(=O)(=O)N[C@@H]1c2cc3c(cc2[C@@H](c2cc(OC)c(OC)c(OC)c2)[C@H]2C(=O)OC[C@@H]21)OCO3`, the GI50 stood at 0.06 µM in [1]; 0.18 µM in experiment [2]; 0.04 µM in experiment [3]; 0.04 µM in [4]; 0.04 µM in [5]; 0.15 µM in [6]. In [7], this compound displayed a GI50 of 0.04 µM. Further, the outcome in experiment [8], in experiment [9], in experiment [17], in [18], in experiment [19] and in experiment [20] was Active. Also, the outcome in [21] was Active. Moreover, the Activity in experiment [10] amounted to 23.94%; in [11], 57.43%; in experiment [12] it was 18.8%; in experiment [13], 7.85%; in experiment [14], 15.7%. For the same compound, the inhibition in [15] amounted to 60%. Besides, the inhibition result in experiment [16] was “Active”.

What is called GI50 is the concentration at which growth is held to half of that of the control. As a reminder, the inhibition is the change of the read-out against control, counted positive when it falls.
